# Experimental data published in ChEMBL document CHEMBL4364333, “High-throughput screening of bioactive compounds via new catalytic reaction in the pooled mixture” (Bioorg Med Chem Lett, 2019).
# Activity calls are given as the source filed them. No cut-off for these calls is given here.
# Experiments:
# Assay type in all cases: cell-based
# HeLa [1] = test: Cytotoxicity against human HeLa cells expressing alkaline phosphatase assessed as reduction in cell viability at 40 uM incubated for 3 hrs by WST-1 assay
# Summary of the method: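 HeLa cells stably expressing soluble secretory alkaline phosphatase, seeded at equal numbers, exposed to diluted test material for 3 h. Cytotoxicity read out as the number of live cells.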
# HeLa [2] = test: Inhibition of alkaline phosphatase secretion in human HeLa cells at 18 uM incubated for 3 hrs
# Summary of the method: (§1)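 HeLa cells stably expressing soluble secretory alkaline phosphatase, seeded at equal cell numbers, were incubated with the test sample for 3 h. Alkaline phosphatase enzymatic activity in the culture medium was measured as the secretion read-out. Live cell number was counted in parallel to assess cytotoxicity.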
# HeLa [3] = test: Inhibition of alkaline phosphatase secretion in human HeLa cells at 50 uM incubated for 3 hrs; summary of the method: as §1
# HeLa [4] = test: Inhibition of alkaline phosphatase secretion in human HeLa cells incubated for 3 hrs
# Summary of the method: (§2)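 HeLa cells stably expressing soluble secretory alkaline phosphatase, seeded at equal numbers, exposed to diluted test material for 3 h. Secretion read out as alkaline phosphatase enzymatic activity in the culture medium.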
# HeLa [5] = test: Inhibition of alkaline phosphatase secretion in human HeLa cells at 40 uM incubated for 3 hrs; summary of the method: as §2
Compound,Activity (HeLa [1]),other results
Fc1ccc2[nH]cc(C(c3c[nH]c4ccccc34)C(F)(F)F)c2c1 (centres undefined),Non-Toxic,
C[C@H]1CCC/C=C/[C@@H]2C[C@H](O)C[C@H]2[C@H](O)/C=C/C(=O)O1,,inhibition (HeLa [2]): Active
Cn1cc(C(c2c[nH]c3ccccc23)C(F)(F)C(F)(F)F)c2ccccc21 (centres undefined),Non-Toxic,
Fc1cc(F)c2c(c1)[C@H]1CCC[C@H]1C(c1cccnc1)N2 (some centres undefined),,inhibition (HeLa [3]): Active
FC(F)(F)C(c1c[nH]c2ccc(Br)cc12)c1c[nH]c2ccc(Br)cc12,Non-Toxic,inhibition (HeLa [4]): Active
Cn1cc(C(c2cn(C)c3ccccc23)C(F)(F)F)c2ccccc21,Non-Toxic,
FC(F)(F)C(F)(F)C(c1c[nH]c2ccccc12)c1c[nH]c2ccccc12,Non-Toxic,inhibition (HeLa [4]): Active
Fc1ccc2[nH]cc(C(c3c[nH]c4ccc(F)cc34)C(F)(F)F)c2c1,Non-Toxic,
Cn1cc(C(c2c[nH]c3ccccc23)C(F)(F)F)c2ccccc21 (centres undefined),Non-Toxic,
FC(F)(F)C(c1c[nH]c2ccccc12)c1c[nH]c2ccccc12,Non-Toxic,inhibition (HeLa [5]): Active
COc1ccc2[nH]cc(C(c3c[nH]c4ccccc34)C(F)(F)F)c2c1 (centres undefined),Non-Toxic,inhibition (HeLa [4]): Active
Cn1cc(C(c2cn(C)c3ccccc23)C(F)(F)C(F)(F)F)c2ccccc21,Non-Toxic,
FC(F)(F)C(F)(F)C(c1c[nH]c2ccc(Br)cc12)c1c[nH]c2ccc(Br)cc12,Non-Toxic,
FC(F)(F)C(c1c[nH]c2ccccc12)c1c[nH]c2ccc(Br)cc12 (centres undefined),Non-Toxic,inhibition (HeLa [4]): Active
